{"source": "ChEMBL document CHEMBL3244054", "about": "“Kojic amine--a novel gamma-aminobutyric acid analogue” (J Med Chem, 1979)", "key": {"Rattus norvegicus [1]": {"system": "Rattus norvegicus", "assay": "Skeletal muscle relaxant activity in iv dosed chronic spinal Sprague-Dawley rat assessed as reduction of flexor spasm administered every 15 mins interval", "type": "functional", "details": "0.25 h", "how_it_was_run": "(§1)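 Test agent dissolved in normal saline and given to chronic spinal animals intravenously or by oral gavage as cumulative doses at 15-min intervals. The flexor reflex response was compared against predrug control responses. ED70 is the cumulative dose that reduced the flexor reflex by 70% or more.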"}, "Felis catus [2]": {"system": "Felis catus", "assay": "Skeletal muscle relaxant activity in po dosed chronic spinal mongrel cat assessed as reduction of flexor spasm administered every 15 mins interval", "type": "functional", "how_it_was_run": "as §1"}, "Mus musculus [3]": {"system": "Mus musculus", "assay": "Toxicity in Swiss mouse at 128 mg/kg, po", "type": "organism-based", "design": "dose 128 mg/kg, route oral", "details": "in vivo"}, "Felis catus [4]": {"system": "Felis catus", "assay": "Skeletal muscle relaxant activity in iv dosed chronic spinal mongrel cat assessed as reduction of flexor spasm administered every 15 mins interval", "type": "functional", "details": "0.25 h", "how_it_was_run": "as §1"}, "Mus musculus [5]": {"system": "Mus musculus", "assay": "Anticonvulsant activity in po dosed Swiss mouse assessed as reduction of 3-mercaptopropionic acid-induced tonic extensor-seizures within 3 to 7 mins", "type": "functional", "how_it_was_run": "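Robidoux Swiss male mice, 18–22 g. Test substances in saline given orally 30 min before ip 3-mercaptopropionic acid at 25 mg/kg, which induces tonic-extensor seizures within 3–7 min in 90–100% of mice. ED50 is the dose preventing tonic-extensor seizures in 50% of animals, by regression analysis over at least three doses with ten mice per dose level.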"}, "[6]": {"assay": "Dissociation constant, pKa of the compound", "type": "physicochemical"}, "Mus musculus [7]": {"system": "Mus musculus", "assay": "Toxicity in Swiss mouse at 8 mg/kg, po", "type": "organism-based", "design": "dose 8 mg/kg, route oral", "details": "in vivo"}, "Rattus norvegicus [8]": {"system": "Rattus norvegicus", "assay": "Toxicity in iv dosed chronic spinal Sprague-Dawley rat assessed as lethality at cumulative dose of 16 mg/kg, iv", "type": "organism-based", "design": "dose 16 mg/kg, route intravenous", "details": "in vivo"}, "Felis catus [9]": {"system": "Felis catus", "assay": "Skeletal muscle relaxant activity in chronic spinal mongrel cat assessed as reduction of flexor spasm up to 16 mg/kg, iv administered every 15 mins interval", "type": "functional, organism-based", "design": "dose 16 mg/kg", "how_it_was_run": "as §1"}, "Felis catus [10]": {"system": "Felis catus", "assay": "Skeletal muscle relaxant activity in chronic spinal mongrel cat assessed as reduction of flexor spasm up to 7.5 mg/kg, iv administered every 15 mins interval", "type": "functional, organism-based", "design": "dose 7.5 mg/kg", "how_it_was_run": "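Chronic spinal cat preparation. Test substances in normal saline were given iv in cumulative doses at 15-min intervals, and the flexor reflex response was recorded against predrug control responses. ED70 is the cumulative dose reducing the flexor reflex response by 70% or more.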"}}, "note": "The source made the active and inactive calls. No cut-off for these calls is given here.", "data": [{"compound": "NCc1cc(=O)c(O)co1", "values": [{"measurement": "ED70", "setting": "Rattus norvegicus [1]", "value": 8, "unit": "mg/kg"}, {"measurement": "ED70", "setting": "Felis catus [2]; 0.25 h", "value": 4, "unit": "mg/kg"}, {"measurement": "Activity", "setting": "Mus musculus [3]", "value": "Non-toxic"}, {"measurement": "ED70", "setting": "Felis catus [4]", "value": 2.2, "unit": "mg/kg"}, {"measurement": "ED50", "setting": "Mus musculus [5]", "value": 15, "unit": "mg/kg"}, {"measurement": "pKa", "setting": "[6]", "value": 6.6}]}, {"compound": "NCCCC(=O)O", "note": "[GAMMA-AMINOBUTYRIC ACID]", "values": [{"measurement": "pKa", "setting": "[6]", "value": 4.04}]}, {"compound": "NCCC(=O)NCc1cc(=O)c(O)co1", "values": [{"measurement": "ED70", "setting": "Felis catus [2]", "value": "inactive"}]}, {"compound": "NCc1cc(=O)[nH]o1", "note": "[MUSCIMOL]", "values": [{"measurement": "Activity", "setting": "Mus musculus [7]", "value": "Toxic"}, {"measurement": "Activity", "setting": "Rattus norvegicus [8]", "value": "Toxic"}, {"measurement": "pKa", "setting": "[6]", "value": 4.78}]}, {"compound": "Cn1cc(O)c(=O)cc1CN", "values": [{"measurement": "ED70", "setting": "Felis catus [2]", "value": "inactive"}]}, {"compound": "O=c1cc(CNCc2ccccc2)occ1O", "values": [{"measurement": "ED70", "setting": "Felis catus [2]", "value": "inactive"}]}, {"compound": "NC(Cl)c1cc(=O)c(O)co1", "note": "(stereo not given)", "values": [{"measurement": "ED70", "setting": "Felis catus [2]", "value": "inactive"}]}, {"compound": "NCc1cc(=O)c(O)c[nH]1", "values": [{"measurement": "ED70", "setting": "Felis catus [2]", "value": "inactive"}]}, {"compound": "NCCCC(=O)NCc1cc(=O)c(O)co1", "values": [{"measurement": "ED70", "setting": "Felis catus [2]", "value": "inactive"}]}, {"compound": "CC(N)c1cc(=O)c(O)co1", "note": "(stereo not given)", "values": [{"measurement": "ED70", "setting": "Felis catus [2]", "value": "inactive"}]}, {"compound": "O=c1cc(CO)occ1O", "note": "[KOJIC ACID]", "values": [{"measurement": "pKa", "setting": "[6]", "value": 7.95}]}, {"compound": "CN(C)Cc1cc(=O)c(O)co1", "values": [{"measurement": "ED70", "setting": "Felis catus [2]", "value": "inactive"}]}, {"compound": "NCCc1cc(=O)c(O)co1", "values": [{"measurement": "ED70", "setting": "Felis catus [2]", "value": "inactive"}]}, {"compound": "CC(=O)NCc1cc(=O)c(O)co1", "values": [{"measurement": "ED70", "setting": "Felis catus [2]", "value": "inactive"}]}, {"compound": "CC(N)C(=O)NCc1cc(=O)c(O)co1", "note": "(stereo not given)", "values": [{"measurement": "ED70", "setting": "Rattus norvegicus [1]", "value": 8, "unit": "mg/kg"}, {"measurement": "ED70", "setting": "Felis catus [4]", "value": 12, "unit": "mg/kg"}]}, {"compound": "CNCc1cc(=O)c(O)co1", "values": [{"measurement": "ED70", "setting": "Felis catus [2]", "value": "inactive"}]}, {"compound": "NCC(=O)NCc1cc(=O)c(O)co1", "values": [{"measurement": "ED70", "setting": "Rattus norvegicus [1]", "value": 8, "unit": "mg/kg"}, {"measurement": "ED70", "setting": "Felis catus [4]", "value": 12, "unit": "mg/kg"}]}, {"compound": "NCCCc1cc(=O)c(O)co1", "values": [{"measurement": "Activity", "setting": "Felis catus [9]", "value": "inactive"}]}, {"compound": "NCc1cc(O)no1", "note": "[MUSCIMOL]", "values": [{"measurement": "ED70", "setting": "Rattus norvegicus [1]", "value": 16, "unit": "mg/kg"}, {"measurement": "ED50", "setting": "Mus musculus [5]", "value": 1.34, "unit": "mg/kg"}, {"measurement": "Activity", "setting": "Felis catus [10]", "value": "inactive"}]}]}
